Experimental data published in ChEMBL document CHEMBL3414537, “Efficient synthesis and biological activity of Psammaplin A and its analogues as antitumor agents” (Eur J Med Chem, 2015).
Activity calls are given as the source filed them. The rule behind the calls is not given here.

Assays:
A549 [1] = experiment: Cytotoxicity against human A549 cells by SRB assay; format: functional, cell-based
Summary of the method: (§1)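 Cells at 3.5 × 10^4 cells/mL in RPMI 1640 with 10% heat-inactivated FBS were exposed to a range of concentrations for 72 h. They were then TCA-fixed (10%) and stained with sulforhodamine B. Growth is expressed as % of solvent-treated control, and IC50 is obtained by non-linear regression. Means of ≥3 experiments.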

[2] = Cytotoxicity against human HCT116 cells by SRB assay; format: functional, cell-based; conditions: HCT-116; summary of the method: as §1
A549 [3] = experiment: Antiproliferative activity against human A549 cells assessed as shrunken and sharp shape at 0.4 uM after 24 hrs by phase contrast microscopy; format: functional, cell-based
Summary of the method: (§2)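 A549 cells (RPMI 1640, 10% heat-inactivated FBS, 37 °C, 5% CO2) exposed to 0.2–1.6 µM for 24 h; TSA 0.4 µM run alongside. Cell shape examined by phase-contrast microscopy.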

[4] = target: T1, Histone deacetylase (Homo sapiens) (UniProt Q13547+O15379+Q9UBN7+Q92769+Q9UQL6+Q8WUI4+Q9BY41+Q96DB2+P56524+Q9UKV0+Q969S8); experiment: Inhibition of HDAC in human A549 cells at 1.6 uM after 24 hrs by fluorescence assay; format: cell-based
A549 [5] = experiment: Antitumor activity against human A549 cells xenografted in athymic BALB/c nu/nu mouse assessed as reduction in tumor weight at 30 mg/kg, ip administered thrice a week measured after 35 days relative to vehicle-treated control; format: functional, organism-based; set-up: dose 30 mg/kg
Summary of the method: (§3)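 Male BALB/c nu/nu mice (6 weeks) were implanted s.c. in the right flank with 1 × 10^7 A549 cells. Dosing started at tumor volume 50–60 mm3, with 6 mice per group. Treatment was 15 or 30 mg/kg i.p. three times weekly in 0.05% Tween-80/0.9% NaCl, with vehicle and paclitaxel 5 mg/kg controls. Tumor volume was followed to day 35, and end-point tumors were weighed.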

[6] = target: T1, Histone deacetylase (Homo sapiens); experiment: Inhibition of HDAC in human A549 cells assessed as increase in acetylated histone 3 expression level at 1.6 uM after 24 hrs by western blotting analysis; format: cell-based
Summary of the method: (§4)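 After 24 h exposure (0.2–1.6 µM), A549 lysates were prepared in Tris-HCl pH 6.8/4% SDS buffer with protease and phosphatase inhibitors at 4 °C. Equal protein was separated by SDS-PAGE and transferred to PVDF. Membranes were blocked in 5% BSA/TBS-Tween for 2 h, incubated with primary antibody overnight at 4 °C, then HRP secondary for 1 h, with chemiluminescent detection.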

A549 [7] = experiment: Antitumor activity against human A549 cells xenografted in athymic BALB/c nu/nu mouse assessed as reduction in tumor weight at 15 to 30 mg/kg, ip administered thrice a week measured after 35 days relative to vehicle-treated control; format: functional, organism-based; summary of the method: as §3
A549 [8] = experiment: Antitumor activity against human A549 cells xenografted in athymic BALB/c nu/nu mouse assessed as tumor growth inhibition at 15 mg/kg, ip administered thrice a week measured after 35 days relative to vehicle-treated control; format: functional; conditions: 840 h, route intraperitoneal, read-out: TGI; summary of the method: as §3
A549 [9] = experiment: Antiproliferative activity against human A549 cells assessed as shrunken and sharp shape at 1.6 uM after 24 hrs by phase contrast microscopy; format: functional, cell-based; summary of the method: as §2
A549 [10] = experiment: (§5) Antitumor activity against human A549 cells xenografted in athymic BALB/c nu/nu mouse assessed as change in cell number in edge or peripheral region of tumor at 15 to 30 mg/kg, ip administered thrice a week measured after 35 days by immunohistochemical analysis relative to vehicle-treated control; format: functional, organism-based
Summary of the method: (§6)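 In the A549 nude-mouse xenograft (15 or 30 mg/kg i.p. thrice weekly, vehicle control), end-point tumor sections were incubated overnight at 4 °C with Ki-67 antibody. Detection used an HRP polymer system with hematoxylin-eosin counterstain, and sections were imaged by light microscopy.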

A549 [11] = experiment: as §5, with “inhibition of Ki-67 expression” for “change”, “central and” for “cell number in”, “edge” for “edge or peripheral”; format: functional, organism-based; summary of the method: as §6
A549 [12] = experiment: Antiproliferative activity against human A549 cells assessed as morphological changes after 24 hrs by phase contrast microscopy; format: functional, cell-based; summary of the method: as §2
Mus musculus = experiment: Toxicity in athymic BALB/c nu/nu mouse xenografted with human A549 cells assessed as change in body weight at 15 to 30 mg/kg, ip administered thrice a week measured after 35 days relative to vehicle-treated control; format: organism-based; set-up: dose 15-30 mg/kg, route intraperitoneal; conditions: in vivo, 840 h
A549 [13] = experiment: Antitumor activity against human A549 cells xenografted in athymic BALB/c nu/nu mouse assessed as tumor growth inhibition at 30 mg/kg, ip administered thrice a week measured after 35 days relative to vehicle-treated control; format: functional; conditions: 840 h, route intraperitoneal, read-out: TGI; summary of the method: as §3
A549 [14] = experiment: Antitumor activity against human A549 cells xenografted in athymic BALB/c nu/nu mouse assessed as change in cell number in central region of tumor at 15 to 30 mg/kg, ip administered thrice a week measured after 35 days by immunohistochemical analysis relative to vehicle-treated control; format: functional, organism-based; summary of the method: as §6
A549 [15] = experiment: Induction of phosphorylated AKT level in human A549 cells after 24 hrs by Western blotting analysis; format: cell-based; summary of the method: as §4
A549 [16] = experiment: Induction of phosphorylated ERK level in human A549 cells after 24 hrs by Western blotting analysis; format: cell-based; summary of the method: as §4
[17] = target: T1, Histone deacetylase (Homo sapiens); experiment: Inhibition of HDAC in human A549 cells after 24 hrs by fluorescence assay; format: cell-based
[18] = target: T1, Histone deacetylase (Homo sapiens); experiment: Inhibition of HDAC in human A549 cells assessed as increase in acetylated histone 3 expression level after 24 hrs by western blotting analysis; format: cell-based; summary of the method: as §4

Structure (SMILES) | IC50 (A549 [1]) | IC50 [2] | other results
O=C(NCCSSCCNC(=O)/C(Cc1ccc(F)cc1)=N/O)/C(Cc1ccc(F)cc1)=N\O | 3.5 µM | 3.78 µM | –
O=C(NCCCl)/C(Cc1ccc(OCc2ccccc2)cc1)=N\O | > 100 µM | > 100 µM | –
O=C(NCCSSCCNC(=O)/C(Cc1cc(Cl)cc(Cl)c1)=N/O)/C(Cc1cc(Cl)cc(Cl)c1)=N\O | 2.28 µM | 2.1 µM | –
O=C(NCCCCCCNC(=O)/C(Cc1ccc(OCc2ccccc2)cc1)=N\O)/C(Cc1ccc(OCc2ccccc2)cc1)=N\O | 20.1 µM | > 100 µM | –
CO/N=C(/Cc1ccc(OC)cc1)C(=O)NCCSSCCNC(=O)/C(Cc1ccc(OC)cc1)=N\OC | > 100 µM | > 100 µM | –
O=C(NCCS)/C(Cc1ccc(OCc2ccccc2)cc1)=N\O | 40 µM | 85.1 µM | –
O=C(NCCSSCCNC(=O)/C(Cc1ccc(Br)cc1)=N/O)/C(Cc1ccc(Br)cc1)=N\O | 5.89 µM | 7.24 µM | –
O=C(NCCSSCCNC(=O)/C(Cc1ccc(Cl)c(Cl)c1)=N/O)/C(Cc1ccc(Cl)c(Cl)c1)=N\O | 1.6 µM | 1.46 µM | –
O=C(NCCSSCCNC(=O)/C(Cc1ccc(Oc2ccccc2)cc1)=N/O)/C(Cc1ccc(Oc2ccccc2)cc1)=N\O | > 100 µM | 20.4 µM | –
Cc1ccc(C/C(=N/O)C(=O)NCCSSCCNC(=O)/C(Cc2ccc(C)cc2)=N/O)cc1 | 6.09 µM | 5.63 µM | –
CC(/C=C/C(=O)NO)=C\[C@@H](C)C(=O)c1ccc(N(C)C)cc1 | – | – | Activity (A549 [3]): Active
O=C(NCCSSCCNC(=O)/C(Cc1ccc(OC2CCCC2)cc1)=N/O)/C(Cc1ccc(OC2CCCC2)cc1)=N\O | 1.4 µM | 5.34 µM | –
O=C(NCCSSCCNC(=O)/C(Cc1ccc(OCc2ccccc2)cc1)=N/O)/C(Cc1ccc(OCc2ccccc2)cc1)=N\O | 1.12 µM | 1.57 µM | –
O=C(NCCSSCCNC(=O)/C(Cc1cc(Cl)cc(Cl)c1Cl)=N/O)/C(Cc1cc(Cl)cc(Cl)c1Cl)=N\O | 5.09 µM | 4.23 µM | –
O=C(NCCSSCCNC(=O)/C(Cc1ccc(O)c(Br)c1)=N/O)/C(Cc1ccc(O)c(Br)c1)=N/O [PSAMMAPLIN A] | 1.18 µM | 1.62 µM | inhibition [4]: Active; Activity (A549 [5]): Active; inhibition [6]: Active
O=C(NCCSSCCNC(=O)/C(Cc1ccc(Cl)cc1)=N/O)/C(Cc1ccc(Cl)cc1)=N\O | 2.58 µM | 2.03 µM | –
COc1ccc(C/C(=N/O)C(=O)NCCSSCCNC(=O)/C(Cc2ccc(OC)cc2)=N/O)cc1 | 2.81 µM | 4.39 µM | –
CCCCOc1ccc(C/C(=N/O)C(=O)NCCSSCCNC(=O)/C(Cc2ccc(OCCCC)cc2)=N/O)cc1 | 41.1 µM | 23.8 µM | –
O=C(NCCSSCCNC(=O)/C(Cc1cccc2ccccc12)=N/O)/C(Cc1cccc2ccccc12)=N\O | > 100 µM | > 100 µM | –
CCOc1ccc(C/C(=N/O)C(=O)NCCSSCCNC(=O)/C(Cc2ccc(OCC)cc2)=N/O)cc1 | 1.37 µM | 1.61 µM | –
O=C(NCCSSCCNC(=O)/C(Cc1ccc([N+](=O)[O-])cc1)=N/O)/C(Cc1ccc([N+](=O)[O-])cc1)=N\O | 2.66 µM | 1.8 µM | –
CC(C)(C)c1ccc(C/C(=N/O)C(=O)NCCSSCCNC(=O)/C(Cc2ccc(C(C)(C)C)cc2)=N/O)cc1 | 1.78 µM | 1.67 µM | –
O=C(NCCSCCNC(=O)/C(Cc1ccc(OCc2ccccc2)cc1)=N\O)/C(Cc1ccc(OCc2ccccc2)cc1)=N\O | 2.5 µM | > 100 µM | –
CO/N=C(/Cc1ccc(OC)c(Br)c1)C(=O)NCCSSCCNC(=O)/C(Cc1ccc(OC)c(Br)c1)=N\OC | 9.2 µM | 10.7 µM | –
O=C(NCCSSCCNC(=O)/C(Cc1ccc2ccccc2c1)=N/O)/C(Cc1ccc2ccccc2c1)=N\O | 1.2 µM | 1.3 µM | Activity (A549 [7]): Active; Activity (A549 [1]): Dose-dependent effect; inhibition in vivo at 15 mg/kg (A549 [8]): 30.4%; Activity (A549 [9]): Active; Activity (A549 [10]): Active; inhibition (A549 [11]): Active; Activity (A549 [12]): Dose-dependent effect; Activity (Mus musculus): Non-toxic; inhibition in vivo at 30 mg/kg (A549 [13]): 47.6%; Activity (A549 [14]): inactive; Activity (A549 [15]): Dose-dependent effect; Activity (A549 [16]): Dose-dependent effect; inhibition [17]: Dose-dependent effect; inhibition [18]: Dose-dependent effect
CCCOc1ccc(C/C(=N/O)C(=O)NCCSSCCNC(=O)/C(Cc2ccc(OCCC)cc2)=N/O)cc1 | 13.5 µM | 15.5 µM | –
O=C(NCCSSCCNC(=O)/C(Cc1ccccc1)=N/O)/C(Cc1ccccc1)=N\O | 6.55 µM | 6.22 µM | –
O=C(NCCSSCCNC(=O)/C(Cc1c2ccccc2cc2ccccc12)=N\O)/C(Cc1c2ccccc2cc2ccccc12)=N\O | 18.5 µM | 28.4 µM | –
O=C(NCCCCl)/C(Cc1ccc(OCc2ccccc2)cc1)=N\O | > 100 µM | > 100 µM | –
